From ChEMBL document CHEMBL3600383, “A new polyoxygenated cyclohexene and a new megastigmane glycoside from Uvaria grandiflora” (Bioorg Med Chem Lett, 2015) come the findings set out here.

What all share (type): functional, cell-based
For assay [1], the system named is Lu1. Nature of the assay: Cytotoxic activity against human Lu1 cells assessed as inhibition of cell growth incubated for 48 hrs by SRB method. To be noted: Lu1, 48 h. Put shortly:
(§1)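 Sulforhodamine B growth-inhibition assay run as part of a panel of nine human cancer cell lines. Potency is reported as IC50 in µM.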
(The SRB assay estimates cell density from bound dye.)

The test system of assay [2] is KB. The assay is described as follows: Cytotoxic activity against human KB cells assessed as inhibition of cell growth incubated for 48 hrs by SRB method. The method, boiled down: as §1
Assay [3] has as its system MDA-MB-231. The assay is described as follows: Cytotoxic activity against human MDA-MB-231 cells assessed as inhibition of cell growth incubated for 48 hrs by SRB method. The settings on record: MDA-MB-231, 48 h. Put shortly:
as §1

In assay [4] the test system is LNCaP. The assay is described as follows: Cytotoxic activity against human LNCAP cells assessed as inhibition of cell growth incubated for 48 hrs by SRB method. The method, boiled down: as §1
Assay [5] deals with HepG2. Nature of the assay: Cytotoxic activity against human HepG2 cells assessed as inhibition of cell growth incubated for 48 hrs by SRB method. To be noted: HepG2, 48 h. Put shortly: as §1
Assay [6] in a line: Cytotoxic activity against human MKN7 cells assessed as inhibition of cell growth incubated for 48 hrs by SRB method. To be noted: MKN-7, 48 h. Put shortly:
as §1

Assay [7] relates to SW480. Nature of the assay: Cytotoxic activity against human SW480 cells assessed as inhibition of cell growth incubated for 48 hrs by SRB method. The settings on record: SW480, 48 h. Put shortly: as §1
Assay [8] deals with HL-60. Nature of the assay: Cytotoxic activity against human HL60 cells assessed as inhibition of cell growth incubated for 48 hrs by SRB method. The settings on record: HL-60, 48 h. The method, boiled down:
as §1

The test system of assay [9] is SK-MEL-2. The assay is described as follows: Cytotoxic activity against human SK-MEL-2 cells assessed as inhibition of cell growth incubated for 48 hrs by SRB method. The settings on record: SK-MEL-2, 48 h. The method, boiled down:
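Sulforhodamine B growth-inhibition assay, run in parallel across a panel of nine human cancer cell lines. Potency is reported as IC50 in µM.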

The structures appear in SMILES notation.

The term IC50 denotes the concentration needed to halve the response being measured. For `O=C(OC[C@@]1(O)C(=O)C=C[C@@H](O)[C@@H]1O)c1ccccc1`, the IC50 worked out at 4680 nM in assay [1]; 13.3 µM in assay [2]; 64.1 µM in assay [3]; 45.4 µM in assay [4]; 13.1 µM in [5]; 8.63 µM in [6]. Further, the IC50 worked out at 11.3 µM in assay [7], 6.22 µM in assay [8] and 3630 nM in [9].
`C[C@@H]1O[C@@H](O[C@H]2[C@H](O[C@H]3CO[C@@H](O[C@H]4CC[C@]5(C)[C@H]6CC[C@]78OC[C@@]9(CC[C@](C)(C=O)C[C@H]97)[C@H](O)C[C@@]8(C)[C@]6(C)CC[C@H]5C4(C)C)[C@H](O[C@@H]4O[C@H](CO)[C@@H](O)[C@H](O)[C@H]4O)[C@H]3O)O[C@H](CO)[C@@H](O)[C@@H]2O)[C@H](O)[C@H](O)[C@H]1O` [ARDISIACRISPIN B]: the IC50 in assay [1] was 1410 nM; in [2], 1.6 µM; in assay [3] it was 11.8 µM; in [4], 9.7 µM; in assay [5], 1.53 µM; in assay [6] it was 1.27 µM. In addition, the results for the IC50 in assay [7] and in assay [8] were 1.24 µM and 22.6 µM, respectively.
On to `Cc1c2ccncc2c(C)c2c1[nH]c1ccccc12` [ELLIPTECINE], for which the IC50 in assay [1] was 2720 nM; in assay [2], 3.98 µM; in [3] it was 3.21 µM; in assay [4] it was 3.21 µM; in assay [5], 3.5 µM; in [6], 3.82 µM. The IC50 was 3.17 µM in [7], 2.93 µM in [8] and 1140 nM in assay [9].
